Test results as given in the M2OR odorant receptor database.

Target: T1, UniProt Q8VF24
T1 sequence (whole entry): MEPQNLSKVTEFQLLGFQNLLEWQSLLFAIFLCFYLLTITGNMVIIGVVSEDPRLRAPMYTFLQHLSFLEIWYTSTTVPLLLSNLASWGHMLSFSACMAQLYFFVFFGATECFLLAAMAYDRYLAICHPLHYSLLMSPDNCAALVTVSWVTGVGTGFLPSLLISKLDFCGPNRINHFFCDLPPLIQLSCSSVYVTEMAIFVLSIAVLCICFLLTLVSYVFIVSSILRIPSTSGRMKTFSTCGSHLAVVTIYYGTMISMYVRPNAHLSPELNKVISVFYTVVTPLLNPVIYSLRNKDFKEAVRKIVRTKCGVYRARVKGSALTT
Conditions: stereoisomer not certain
Summary of the method: (§1)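 Values were gathered from published papers (main text and supplementary material), with extra details requested from the original authors when needed, and checked for typos and inconsistencies. Each receptor–molecule pair is called responsive (active) if the original authors judged the measured signal statistically different from baseline, and non-responsive (inactive) otherwise. Assay methods varied by source, often transient mammalian cell-line luciferase assays. Recorded details include cell line, G-protein, co-transfected protein and tags.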

Odorant receptor agonist call, active:
CC12CCC(CC1=O)C2(C)C (configuration not stated)

Odorant receptor agonist call, inactive:
CCCCCCC(C)=O
CCCCCCC(=O)[O-].[H+]
CC(=O)OCC=C(C)C
O=C1Cc2ccccc2O1
COc1cc(C(=O)O)ccc1O
CC(=O)Oc1ccccc1
CC(C)=CCCC(C)CCO (configuration not stated)
CCCCCC=O
CCCCCCCC(C)=O
CCCCCO
O=c1ccc2ccccc2o1
O=C(c1ccccc1)c1ccccc1
CCCCCCCCS
C=CCOC(=O)CCCCCC
CCCCOC(=O)C(C)OC(=O)CCC (configuration not stated)
CCC(C(=O)O)c1ccccc1 (configuration not stated)
c1ccccc1
CC(=O)OCc1ccccc1

Target: T2, UniProt Q8VF43
T2 sequence (whole entry): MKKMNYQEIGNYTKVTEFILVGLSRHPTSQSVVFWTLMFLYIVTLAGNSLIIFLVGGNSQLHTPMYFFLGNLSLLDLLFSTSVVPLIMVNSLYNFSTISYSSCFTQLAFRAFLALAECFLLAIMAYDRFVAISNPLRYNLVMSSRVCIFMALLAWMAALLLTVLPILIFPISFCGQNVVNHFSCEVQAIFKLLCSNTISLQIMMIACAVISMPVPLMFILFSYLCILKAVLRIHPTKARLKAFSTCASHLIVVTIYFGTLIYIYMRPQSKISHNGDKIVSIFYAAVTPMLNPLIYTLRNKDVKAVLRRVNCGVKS
Conditions: stereoisomer not certain
Summary of the method: as §1

Odorant receptor agonist call, inactive:
CCCCCCC(C)=O
CC(=O)OCC=C(C)C
CC(C)CS
CCCC=O
CCSSCC
c1ccc2ncccc2c1
O=C1Cc2ccccc2O1
COc1cc(C(=O)O)ccc1O
CC12CCC(CC1=O)C2(C)C (configuration not stated)
CC(=O)Oc1ccccc1
CCCCCCCOC(=O)C(C)C
CNc1ccccc1C(=O)OC
CC(C)=CCCC(C)CCO (configuration not stated)
CCCCCC=O
CCCCCCCC(C)=O
CSSCc1ccco1
CC(C)=CCCC(C)=CCOC(=O)C(C)C
O=C(c1ccccc1)c1ccccc1
CCOC(=O)C(C)CC (configuration not stated)
CC1CCC(C(C)C)C(=O)C1 (configuration not stated)
CCCCCCCCS
O=C([O-])CCCCCCC(=O)[O-].[H+].[H+]
CCc1ccccc1O
C=CC(=C)CCC=C(C)CCC=C(C)C
C=CCOC(=O)CCCCCC
CCCCCOC(=O)CCC
CC1CC=CCCCCCCCCCC(=O)C1 (configuration not stated)
c1ccccc1
CC(=O)OCc1ccccc1

Target: T3, UniProt Q8VF44
T3 sequence (whole entry): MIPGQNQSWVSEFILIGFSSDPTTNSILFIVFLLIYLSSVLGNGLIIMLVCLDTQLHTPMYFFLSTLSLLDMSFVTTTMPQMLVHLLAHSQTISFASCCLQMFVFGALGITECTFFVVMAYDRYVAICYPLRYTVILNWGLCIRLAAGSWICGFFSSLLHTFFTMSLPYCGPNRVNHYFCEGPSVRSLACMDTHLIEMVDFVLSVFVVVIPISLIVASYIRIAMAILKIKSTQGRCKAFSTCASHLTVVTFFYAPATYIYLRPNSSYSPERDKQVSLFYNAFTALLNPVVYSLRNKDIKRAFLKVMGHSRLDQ
Conditions: stereoisomer not certain
Summary of the method: as §1

Odorant receptor agonist call, inactive:
CCCCCCC(C)=O
CCCCCCC(=O)[O-].[H+]
CC(=O)OCC=C(C)C
COc1cc(C(=O)O)ccc1O
CC12CCC(CC1=O)C2(C)C (configuration not stated)
CC(=O)Oc1ccccc1
CC(C)=CCCC(C)CCO (configuration not stated)
CCCCCC=O
CCCCCCCC(C)=O
CCCCCO
CCCCCCCCS
C=CCOC(=O)CCCCCC
CCCCOC(=O)C(C)OC(=O)CCC (configuration not stated)
CCC(C(=O)O)c1ccccc1 (configuration not stated)
c1ccccc1
CC(=O)OCc1ccccc1

Odorant receptor agonist call, active:
O=C1Cc2ccccc2O1
O=c1ccc2ccccc2o1
O=C(c1ccccc1)c1ccccc1
